According to ChEMBL document CHEMBL1157478, “Pyrrolo[2,1-c][1,4]benzodiazepine-beta-glucuronide prodrugs with a potential for selective therapy of solid tumors by PMT and ADEPT strategies” (Bioorg Med Chem Lett, 2008):
Active and inactive are the calls of the source. The rule behind the calls is not given here.

Key:
HT-29 [1] = assay: Cytotoxicity against human HT29 cells by MTT assay; assay type: functional, cell-based
HT-29 [2] = assay: Induction of cell shrinkage in human HT29 cells after 2 hrs; assay type: functional, cell-based
Summary of the method: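 HT-29 adenocarcinoma cells were incubated 2 h with compound alone. Morphology (shrinkage) was examined under the microscope against untreated control cells.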

HT-29 [3] = assay: Induction of cell shrinkage in human HT29 cells after 2 hrs in presence of beta-glucuronidase; assay type: functional, cell-based
Summary of the method: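 HT-29 adenocarcinoma cells were incubated 2 h with compound plus the enzyme beta-glucuronidase. Shrinkage was scored by microscopic examination of cell morphology against untreated control cells.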

HT-29 [4] = assay: Activation factor, ratio of IC50 for human HT29 cells to IC50 for human HT29 cells in presence of beta-glucuronidase; assay type: functional
HT-29 [5] = assay: Cytotoxicity against human HT29 cells in presence of beta-glucuronidase by MTT assay; assay type: functional, cell-based

Work on `COc1cc2c(cc1OCCCCCOc1cc3c(cc1OC)C(=O)N1CCC[C@H]1C(=O)N3)N=C[C@@H]1CCCN1C2=O` yielded an IC50 (HT-29 [1]) of 8.12 µmol.
`COc1cc2c(cc1O)N=C[C@@H]1CCCN1C2=O` was tested, and the Activity (HT-29 [2]) was “Active” and the IC50 (HT-29 [1]) was 30.19 µmol.
With `COc1cc2c(cc1OCc1ccccc1)N(C(=O)OCc1ccc(O[C@@H]3O[C@H](C(=O)O)[C@@H](O)[C@H](O)[C@H]3O)c([N+](=O)[O-])c1)C(O)[C@@H]1CCCN1C2=O` (stereo partly specified) the Activity (HT-29 [3]) was “Active”, the Activity (HT-29 [2]) was “inactive” and the “Ratio IC50” value (HT-29 [4]) was 126.67. The IC50 (HT-29 [5]) was 41.68 µmol and the IC50 (HT-29 [1]) was 5280 µmol.
`COc1cc2c(cc1OCCCCCOc1cc3c(cc1OC)C(=O)N1CCC[C@H]1C(O)N3C(=O)OCc1ccc(O[C@@H]3O[C@H](C(=O)O)[C@@H](O)[C@H](O)[C@H]3O)c([N+](=O)[O-])c1)NC(=O)[C@@H]1CCCN1C2=O` (stereo partly specified) was tested, and the “Ratio IC50” value (HT-29 [4]) was 208.85, the IC50 (HT-29 [5]) was 12.88 µmol and the IC50 (HT-29 [1]) was 2690 µmol.
